Assays:
[1] = target: T1, Muscarinic acetylcholine receptor M4 (Rattus norvegicus, UniProt P08485); experiment: Displacement of [3H]NMS from rat muscarinic receptor M4 expressed in CHO cell membranes incubated for 3 hrs by radiometric scintillation counting analysis; parameters: species or system Cell membrane
T1 sequence (P08485 whole entry): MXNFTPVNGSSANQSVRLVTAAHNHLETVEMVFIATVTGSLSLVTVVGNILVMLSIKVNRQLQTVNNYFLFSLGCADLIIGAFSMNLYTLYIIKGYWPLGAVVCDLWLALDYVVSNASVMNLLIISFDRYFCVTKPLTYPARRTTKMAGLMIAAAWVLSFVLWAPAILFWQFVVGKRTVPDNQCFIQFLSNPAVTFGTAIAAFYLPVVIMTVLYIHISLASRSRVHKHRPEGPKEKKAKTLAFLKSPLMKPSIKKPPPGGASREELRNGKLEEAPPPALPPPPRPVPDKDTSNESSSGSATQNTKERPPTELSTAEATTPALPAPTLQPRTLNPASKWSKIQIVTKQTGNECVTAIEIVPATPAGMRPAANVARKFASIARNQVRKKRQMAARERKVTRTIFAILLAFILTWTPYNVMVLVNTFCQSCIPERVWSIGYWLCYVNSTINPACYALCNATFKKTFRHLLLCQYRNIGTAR

[2] = target: Muscarinic acetylcholine receptor M5 (Homo sapiens, UniProt P08912); experiment: Antagonist activity at human muscarinic M5 receptor expressed in CHO cells co-expressing Gqi5 assessed as inhibition of acetylcholine-induced calcium mobilization; assay type: functional
Chain of Muscarinic acetylcholine receptor M5 (P08912 whole entry): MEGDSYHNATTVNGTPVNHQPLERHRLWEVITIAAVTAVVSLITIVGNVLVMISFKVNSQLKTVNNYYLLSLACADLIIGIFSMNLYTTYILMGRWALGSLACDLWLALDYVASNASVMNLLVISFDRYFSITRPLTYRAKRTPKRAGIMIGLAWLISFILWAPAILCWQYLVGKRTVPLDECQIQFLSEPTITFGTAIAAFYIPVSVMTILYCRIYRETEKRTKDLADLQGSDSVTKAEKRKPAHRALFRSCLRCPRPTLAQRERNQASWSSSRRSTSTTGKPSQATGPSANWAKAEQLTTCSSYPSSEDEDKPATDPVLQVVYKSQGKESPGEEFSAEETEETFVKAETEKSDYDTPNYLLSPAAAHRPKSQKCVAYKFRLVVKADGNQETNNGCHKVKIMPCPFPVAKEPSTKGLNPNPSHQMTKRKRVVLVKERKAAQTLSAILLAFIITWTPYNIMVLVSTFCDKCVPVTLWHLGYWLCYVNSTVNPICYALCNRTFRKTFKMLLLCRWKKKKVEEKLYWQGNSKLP
Procedure, shortened: (§1)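 CHO cells stably transfected with the given human mAChR subtype. Compound added before an EC80 concentration of acetylcholine; antagonism read as calcium mobilization. One independent determination in triplicate.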

[3] = Elimination half life in Beagle dog at 1 mg/kg, iv measured upto 24 hrs by LC-MS/MS analysis; assay type: ADME, organism-based, Canis lupus familiaris; details: in vivo, read-out: beta t1/2 (converted)
Procedure, shortened: (§2)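 Single iv and oral (suspension) dosing; iv/po doses 1/10 mg/kg in SD rat, 1/3 mg/kg in CD-1 mouse and beagle dog. Plasma PK parameters are means from two to three animals per species.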

[4] = Clearance in CD-1 mouse plasma at 1.0 mg/kg, iv measured upto 24 hrs by LC-MS/MS analysis; assay type: ADME, organism-based; procedure, shortened: as §2
Cytochrome P450 2C9 = Cytochrome P450 2C9 (Homo sapiens, UniProt P11712); experiment: Time dependent inhibition of CYP2C9 (unknown origin); assay type: ADME
Chain of Cytochrome P450 2C9 (P11712 whole entry): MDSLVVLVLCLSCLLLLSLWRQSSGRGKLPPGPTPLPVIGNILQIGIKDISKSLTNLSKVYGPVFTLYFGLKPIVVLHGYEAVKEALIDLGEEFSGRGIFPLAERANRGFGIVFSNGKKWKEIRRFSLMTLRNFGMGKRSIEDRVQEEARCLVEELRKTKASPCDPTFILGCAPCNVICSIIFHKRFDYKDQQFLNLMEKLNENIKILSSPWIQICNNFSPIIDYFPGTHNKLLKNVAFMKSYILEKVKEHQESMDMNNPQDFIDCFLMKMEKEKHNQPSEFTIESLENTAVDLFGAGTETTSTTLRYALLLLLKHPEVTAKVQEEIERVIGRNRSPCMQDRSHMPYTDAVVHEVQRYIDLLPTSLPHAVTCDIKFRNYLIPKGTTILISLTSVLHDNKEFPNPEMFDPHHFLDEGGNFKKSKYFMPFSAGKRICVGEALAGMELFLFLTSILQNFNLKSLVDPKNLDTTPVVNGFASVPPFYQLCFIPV

[5] = Ratio of drug concentration in brain to plasma of rat at 1 mg/kg, po after 1 hr; assay type: ADME, organism-based
Procedure, shortened: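 At the end of the catalepsy study, 1 h after a 1 mg/kg oral dose in rats, total brain/plasma (Kp) and unbound brain/plasma (Kp,uu) ratios were determined.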

CYP1A2 = target: T2, CYP1A2 (Homo sapiens, UniProt P05177); experiment: Induction of CYP1A2 in human hepatocytes; assay type: ADME, cell-based, Hepatocyte
T2 sequence (P05177 whole entry): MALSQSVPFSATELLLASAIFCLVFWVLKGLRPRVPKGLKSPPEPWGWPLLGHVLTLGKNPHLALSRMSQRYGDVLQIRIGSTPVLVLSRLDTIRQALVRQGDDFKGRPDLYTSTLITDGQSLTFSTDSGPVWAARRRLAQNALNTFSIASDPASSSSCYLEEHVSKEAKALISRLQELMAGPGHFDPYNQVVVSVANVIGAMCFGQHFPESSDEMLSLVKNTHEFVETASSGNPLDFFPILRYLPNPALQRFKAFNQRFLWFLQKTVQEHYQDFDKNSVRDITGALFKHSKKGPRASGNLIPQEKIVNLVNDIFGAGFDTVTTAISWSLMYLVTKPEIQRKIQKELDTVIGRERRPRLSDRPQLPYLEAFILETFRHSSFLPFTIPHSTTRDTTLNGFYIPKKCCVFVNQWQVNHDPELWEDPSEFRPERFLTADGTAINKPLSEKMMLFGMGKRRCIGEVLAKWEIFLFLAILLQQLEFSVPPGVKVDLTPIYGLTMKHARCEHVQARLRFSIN

CYP3A4 = CYP3A4 (Homo sapiens, UniProt P08684); experiment: Induction of CYP3A4 in human hepatocytes relative to control; assay type: ADME, cell-based, Hepatocyte
Chain of CYP3A4 (P08684 whole entry): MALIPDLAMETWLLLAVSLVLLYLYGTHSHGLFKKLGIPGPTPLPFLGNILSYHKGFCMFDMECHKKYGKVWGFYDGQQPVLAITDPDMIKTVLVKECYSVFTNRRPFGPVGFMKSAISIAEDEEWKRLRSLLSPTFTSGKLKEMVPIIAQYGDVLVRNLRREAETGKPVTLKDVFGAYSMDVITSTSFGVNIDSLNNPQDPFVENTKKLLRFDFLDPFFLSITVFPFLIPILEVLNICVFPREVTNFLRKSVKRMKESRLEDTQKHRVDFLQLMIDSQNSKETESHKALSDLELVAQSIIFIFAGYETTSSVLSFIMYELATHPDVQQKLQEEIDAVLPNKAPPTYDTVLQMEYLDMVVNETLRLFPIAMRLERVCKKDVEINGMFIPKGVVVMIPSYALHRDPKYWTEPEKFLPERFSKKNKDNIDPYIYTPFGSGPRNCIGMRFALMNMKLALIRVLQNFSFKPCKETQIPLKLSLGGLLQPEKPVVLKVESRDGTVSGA

[6] = Tmax in Beagle dog at 3 mg/kg, po measured upto 24 hrs by LC-MS/MS analysis; assay type: ADME, organism-based, Canis lupus familiaris; details: in vivo
Procedure, shortened: (§3)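 Pharmacokinetics in Sprague-Dawley rat, CD-1 mouse and beagle dog. Intravenous dose was 1 mg/kg in each species. Oral doses were given as a suspension: 10 mg/kg in rat, 3 mg/kg in mouse and dog. Each parameter is the mean of two to three animals.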

[7] = Elimination half life in Sprague-Dawley rat at 1 mg/kg, iv measured upto 24 hrs by LC-MS/MS analysis; assay type: ADME, organism-based; details: in vivo, read-out: beta t1/2 (converted); procedure, shortened: as §2
P-gp (human) = experiment: Efflux ratio of apparent permeability basolateral to apical over apical to basolateral side at human P-gp in MDCK-MDR1 cells; assay type: ADME, cell-based, Canis lupus familiaris; details: dog
Procedure, shortened: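 MDCK cell monolayers overexpressing MDR1 (P-gp). Efflux ratio taken as Papp(B-to-A)/Papp(A-to-B).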

[8] = target: T3, Muscarinic acetylcholine receptor M2 (Homo sapiens, UniProt P08172); experiment: Antagonist activity at human muscarinic M2 receptor expressed in CHO cells co-expressing Gqi5 assessed as inhibition of acetylcholine-induced calcium mobilization; assay type: functional, cell-based; procedure, shortened: as §1
T3 sequence (P08172 whole entry): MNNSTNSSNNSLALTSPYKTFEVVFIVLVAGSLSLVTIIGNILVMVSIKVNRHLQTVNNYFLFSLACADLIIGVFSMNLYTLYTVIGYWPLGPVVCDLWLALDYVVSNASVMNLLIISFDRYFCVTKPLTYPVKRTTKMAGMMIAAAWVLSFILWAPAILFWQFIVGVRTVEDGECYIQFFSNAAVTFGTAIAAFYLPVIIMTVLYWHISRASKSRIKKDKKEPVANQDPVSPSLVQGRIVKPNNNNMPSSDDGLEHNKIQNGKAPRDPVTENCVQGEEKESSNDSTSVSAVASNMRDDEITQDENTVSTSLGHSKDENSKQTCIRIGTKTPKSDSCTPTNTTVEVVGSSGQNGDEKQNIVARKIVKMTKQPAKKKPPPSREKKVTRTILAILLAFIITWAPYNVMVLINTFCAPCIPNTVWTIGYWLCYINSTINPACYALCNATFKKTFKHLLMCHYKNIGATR

CYP2B6 = CYP2B6 (Homo sapiens, UniProt P20813); experiment: Induction of CYP2B6 in human hepatocytes; assay type: ADME, cell-based, Hepatocyte
Chain of CYP2B6 (P20813 whole entry): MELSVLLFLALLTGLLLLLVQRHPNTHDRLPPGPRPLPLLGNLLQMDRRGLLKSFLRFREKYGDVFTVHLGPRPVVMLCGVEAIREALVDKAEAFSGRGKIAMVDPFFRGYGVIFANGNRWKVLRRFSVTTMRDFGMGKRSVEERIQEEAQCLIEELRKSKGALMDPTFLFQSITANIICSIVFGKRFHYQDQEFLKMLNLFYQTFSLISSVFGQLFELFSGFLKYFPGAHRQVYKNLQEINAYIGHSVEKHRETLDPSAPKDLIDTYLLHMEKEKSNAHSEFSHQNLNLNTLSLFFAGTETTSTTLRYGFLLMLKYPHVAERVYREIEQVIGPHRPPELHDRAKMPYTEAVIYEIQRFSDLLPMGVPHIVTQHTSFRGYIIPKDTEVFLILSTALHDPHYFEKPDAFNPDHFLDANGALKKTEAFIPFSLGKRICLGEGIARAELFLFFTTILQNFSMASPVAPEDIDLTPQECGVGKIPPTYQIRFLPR

[9] = Ratio of drug concentration in brain to plasma of Sprague-Dawley rat at 1 mg/kg, iv; assay type: ADME, organism-based
Rattus norvegicus = experiment: Reversal of haloperidol-induced catalepsy in rat at 1.0 mg/kg, po relative to control; assay type: functional
Procedure, shortened: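 Rat haloperidol-induced catalepsy model with oral test dosing at 0.3, 1 and 3 mg/kg alongside vehicle-treated controls. Read-out is latency to withdraw, also expressed as % reversal of catalepsy. Groups compared by ANOVA.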

[10] = Volume of distribution at steady state in Beagle dog at 1.0 mg/kg, iv measured upto 24 hrs by LC-MS/MS analysis; assay type: ADME, organism-based, Canis lupus familiaris; details: in vivo, read-out: Vdss; procedure, shortened: as §3
[11] = Cmax in Beagle dog at 3 mg/kg, po measured upto 24 hrs by LC-MS/MS analysis; assay type: ADME, organism-based, Canis lupus familiaris; parameters: route oral, dose 3 mg/kg, time <=24; details: in vivo; procedure, shortened: as §2
[12] = Cmax in Sprague-Dawley rat at 10 mg/kg, po measured upto 24 hrs by LC-MS/MS analysis; assay type: ADME, organism-based; parameters: route oral, dose 10 mg/kg, time <=24; details: in vivo; procedure, shortened: as §2

In the case of Fc1cc(F)c(F)c(-c2ccc(N[C@H]3C[C@@H]4CN(CC5CCOCC5)C[C@@H]4C3)nn2)c1, the IC50 [1] is reported as 0.145 µM, the IC50 [2] is reported as over 10 µM and the half-life [3] is reported as 15 h. It also gave a clearance [4] of 17 mL/min/kg, an IC50 (Cytochrome P450 2C9) of over 100 µM and a Kp at 1 h [5] of 3.4. The EC50 (CYP1A2) was 1.9 µM, the Emax (CYP3A4) was 2.1% and the Tmax [6] was 17 h. It also gave a half-life [7] of 13 h, an efflux ratio (P-gp (human)) of 8.9 and an IC50 [8] of 3.5 µM. For the same compound, the EC50 (CYP2B6) was 1.9 µM, the Kp [9] was 6.4 and the Activity (Rattus norvegicus) was 50.9%. For the same compound, the Vd [10] was 8.5 L/kg, the Cmax [11] was 70 ng/mL and the Cmax [12] was 17000 ng/mL.
